Values belong to the compound of their own block, whether it stands above or below them. The source made the active and inactive calls. No cut-off for these calls is given here.
Assays:
CHO = assay: Cytotoxicity against CHO cells after 48 hrs by MTS assay; type: cell-based; settings: Cricetulus griseus
Summary of the method: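 CHO cells plated at 10000 cells/mL and incubated overnight. Drug from DMSO stock added, final DMSO <1%. Incubated 48 h at 37 °C, 5% CO2, then MTS reagent for 4 h more. Absorbance read at 490 nm. Run in triplicate; IC50 taken from a plot of relative A490 vs drug concentration.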

[1] = Activation of MAPK signaling pathway in mock-transfected HEK293T cells at 10 uM after 20 to 24 hrs by luciferase-based Elk1 reporter gene assay relative to control; type: cell-based; settings: Homo sapiens, HEK-293T
Summary of the method: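 HEK293T cells transiently transfected with 0.1 μg Elk1, 5 μg Luc and empty pcDNA3 (PathDetect trans Elk1 system). After 5 h, washed, seeded at 20,000 cells/well in DMEM, 1% FBS, 2 mM L-glutamine, 1% pen-strep, 1% DMSO. Compound at 10 μM; 37 °C, 5% CO2, 20−24 h. Bright-Glo luminescence; % effect = 100% × (treated/1% DMSO control luminescence) − 100%.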

[2] = Inverse agonist activity at human cytomegalovirus US28 receptor transfected in HEK293T cells assessed as activation of MAPK signaling pathway at 10 uM after 20 to 24 hrs by luciferase-based Elk1 reporter gene assay relative to control; type: cell-based; settings: Human betaherpesvirus 5, HEK-293T
Summary of the method: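 HEK293T transiently transfected with 0.1 μg Elk1, 5 μg Luc and 5 μg US28 vector (PathDetect trans Elk1), reading US28-driven MAPK/Elk1 signaling. After 5 h, seeded 20,000 cells/well in DMEM, 1% FBS, 2 mM L-glutamine, 1% pen-strep, 1% DMSO with compound; 37 °C, 5% CO2, 20−24 h. Bright-Glo luciferase luminescence vs no-compound control. Triplicates, 3−5 experiments; curves normalized, pooled, fitted by nonlinear regression.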

[3] = Inverse agonist activity at human cytomegalovirus US28 receptor transfected in HEK293T cells assessed as activation of MAPK signaling pathway after 20 to 24 hrs by luciferase-based Elk1 reporter gene assay; type: cell-based, Human betaherpesvirus 5, HEK-293T
Summary of the method: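 HEK293T cells transiently co-transfected with Elk1 (0.1 μg), Luc (5 μg) and US28 vector (5 μg); 5 h later washed, seeded at 20,000 cells/well in DMEM, 1% FBS, 2 mM L-glutamine, 1% penicillin-streptomycin, 1% DMSO with compound; 37 °C, 5% CO2, 20–24 h; BrightGlo luminescence. 3–5 experiments in triplicate, pooled normalized sigmoid fits give EC50 and efficacy.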

[4] = Human betaherpesvirus 5, HEK-293T, read-out: EC50
[5] = Human betaherpesvirus 5, HEK-293T, read-out: pEC50 (converted)

Structure (SMILES): COc1ccc(Cl)cc1/C=C/C(=O)c1ccccc1O
IC50 (CHO): 8.4 µM
Activity [1]: -30%
Efficacy [2]: -58%
EC50 [3, 4]: 7.8 µM
EC50 [3, 5]: 7.76 µM

Structure (SMILES): CCOc1ccc(Cl)cc1-c1oc2ccccc2c(=O)c1O
IC50 (CHO): > 100 µM
Activity [1]: -17%
Efficacy [2]: -41%
EC50 [3, 4]: 0.31 µM
EC50 [3, 5]: 0.309 µM

Structure (SMILES): COc1cc(Br)cc(-c2oc3ccccc3c(=O)c2O)c1OC
IC50 (CHO): > 100 µM
Activity [1]: -28%
Activity [2]: inactive

Structure (SMILES): COc1ccccc1-c1cc(=O)c2c(OCc3ccccc3)cccc2o1
IC50 (CHO): 17.5 µM
Activity [1]: -40%
Efficacy [2]: -49%
EC50 [3, 4]: 7.3 µM
EC50 [3, 5]: 7.24 µM

Structure (SMILES): CCOc1ccc(Cl)cc1/C=C/C(=O)c1ccccc1O
IC50 (CHO): 6.8 µM
Activity [1]: 33%
Efficacy [2]: -76%
EC50 [3, 4]: 6.4 µM
EC50 [3, 5]: 6.46 µM

Structure (SMILES): COc1ccc(I)cc1/C=C/C(=O)c1ccccc1O
IC50 (CHO): 6.7 µM
Activity [1]: 100%
Efficacy [2]: -94%
EC50 [3, 4]: 5.5 µM
EC50 [3, 5]: 5.5 µM

Structure (SMILES): COc1cc(OC)c(/C=C/C(=O)c2ccccc2O)cc1Br
IC50 (CHO): 16.9 µM
Activity [1]: 5%
Efficacy [2]: -55%
EC50 [3, 4]: 4.9 µM
EC50 [3, 5]: 4.9 µM

Structure (SMILES): COc1ccc(Br)cc1-c1oc2cccc(OC)c2c(=O)c1O
IC50 (CHO): 17.3 µM
Activity [1]: -1%
Activity [2]: inactive

Structure (SMILES): COc1cc(Br)cc(/C=C/C(=O)c2ccccc2O)c1OC
IC50 (CHO): 7.2 µM
Activity [1]: -42%
Efficacy [2]: -52%
EC50 [3, 4]: 6.7 µM
EC50 [3, 5]: 6.61 µM

Structure (SMILES): COc1ccc(I)cc1-c1oc2ccccc2c(=O)c1O
IC50 (CHO): 17.9 µM
Activity [1]: -23%
Activity [2]: inactive

Structure (SMILES): COc1ccc(Br)cc1/C=C/C(=O)c1c(O)cccc1OC
IC50 (CHO): 6.1 µM
Activity [1]: 290%
Efficacy [2]: -95%
EC50 [3, 4]: 6 µM
EC50 [3, 5]: 6.03 µM

Structure (SMILES): COc1ccc(Br)cc1-c1cc(=O)c2c(O)cccc2o1
IC50 (CHO): 75.2 µM
Activity [1]: -16%
Activity [2]: inactive

Structure (SMILES): COc1ccccc1/C=C/C(=O)c1ccccc1O
IC50 (CHO): 25.5 µM
Activity [1]: 8%
Efficacy [2]: 67%
EC50 [3, 4]: 1.4 µM
EC50 [3, 5]: 1.45 µM

Structure (SMILES): CCOc1ccc(Br)cc1/C=C/C(=O)c1ccccc1O
IC50 (CHO): 7.2 µM
Activity [1]: -3%
Efficacy [2]: -88%
EC50 [3, 4]: 5 µM
EC50 [3, 5]: 5.01 µM

Structure (SMILES): COc1ccc(Br)cc1C1CC(=O)c2ccccc2O1 (stereo unspecified)
IC50 (CHO): 67.9 µM
Activity [1]: -5%
Activity [2]: inactive

Structure (SMILES): COc1ccc(Br)cc1/C=C/C(=O)c1ccc2ccccc2c1O
IC50 (CHO): 15.6 µM
Activity [1]: 35%
Efficacy [2]: -92%
EC50 [3, 4]: 2.9 µM
EC50 [3, 5]: 2.88 µM

Structure (SMILES): COc1ccc(Br)cc1-c1cc(=O)c2ccccc2o1
IC50 (CHO): > 100 µM
Activity [1]: -17%
Efficacy [2]: -55%
EC50 [3, 4]: 8.1 µM
EC50 [3, 5]: 8.13 µM

Structure (SMILES): COc1ccccc1-c1cc(=O)c2ccccc2o1
IC50 (CHO): 64.8 µM
Activity [1]: 3%
Activity [2]: inactive

EC50 [3, 4]: 10 µM
Structure (SMILES): COc1ccc(C)cc1/C=C/C(=O)c1ccccc1O
IC50 (CHO): 14.2 µM
Activity [1]: -4%
Efficacy [2]: 52%

Structure (SMILES): COc1ccc(C)cc1-c1oc2ccccc2c(=O)c1O
IC50 (CHO): 54.6 µM
Activity [1]: 0%
Efficacy [2]: -38%
EC50 [3, 4]: 1.78 µM
EC50 [3, 5]: 1.78 µM

Structure (SMILES): COc1ccc(Br)cc1-c1cc(=O)c2c(OCc3ccccc3)cccc2o1
IC50 (CHO): 96.6 µM
Activity [1]: -3%
Efficacy [2]: -89%
EC50 [3, 4]: 3.5 µM
EC50 [3, 5]: 3.47 µM

Structure (SMILES): COc1cc(OC)c(-c2oc3ccccc3c(=O)c2O)cc1Br
IC50 (CHO): 18.3 µM
Activity [1]: -17%
Activity [2]: inactive

Structure (SMILES): COc1ccc(Br)cc1/C=C/C(=O)c1ccccc1O
IC50 (CHO): 8.7 µM
Activity [1]: -29%
Efficacy [2]: -44%
EC50 [3, 4]: 7.8 µM
EC50 [3, 5]: 7.76 µM

Structure (SMILES): COc1ccccc1-c1oc2ccccc2c(=O)c1O
IC50 (CHO): > 100 µM
Activity [1]: -1%
Efficacy [2]: -19%
EC50 [3, 4]: 4.6 µM
EC50 [3, 5]: 4.57 µM

Structure (SMILES): COc1ccc(Cl)cc1-c1oc2ccccc2c(=O)c1O
IC50 (CHO): 25 µM
Activity [1]: 2%
Efficacy [2]: -42%
EC50 [3, 4]: 1.32 µM
EC50 [3, 5]: 1.32 µM

Structure (SMILES): COc1ccccc1-c1cc(=O)c2c(O)cccc2o1
IC50 (CHO): > 100 µM
Activity [1]: 2%
Activity [2]: inactive

Structure (SMILES): COc1ccccc1/C=C/C(=O)c1c(O)cccc1OCc1ccccc1
EC50 ([3]; hek-293t): ND(toxic)

Structure (SMILES): CCOc1ccc(Br)cc1-c1oc2ccccc2c(=O)c1O
IC50 (CHO): 13.5 µM
Activity [1]: -31%
Efficacy [2]: -41%
EC50 [3, 4]: 0.8 µM
EC50 [3, 5]: 0.832 µM

Structure (SMILES): COc1ccc(Br)cc1/C=C/C(=O)c1c(O)cccc1OCc1ccccc1
IC50 (CHO): 8.1 µM
EC50 ([3]; hek-293t): ND(toxic)

Structure (SMILES): COc1ccc(Cl)cc1C1CC(=O)c2ccccc2O1 (stereo unspecified)
Activity [1]: -14%
Activity [2]: inactive

Structure (SMILES): COc1ccc(Br)cc1-c1oc2ccccc2c(=O)c1O
IC50 (CHO): 88.5 µM
Activity [1]: -11%
Activity [2]: inactive

— ChEMBL document CHEMBL2385004, “Development of flavonoid-based inverse agonists of the key signaling receptor US28 of human cytomegalovirus” (J Med Chem, 2013)
